Rows were chosen to be rich in hits. Some 1.6% of all compounds tested hit in one or more screens of this group.
FID counter: displaces DNA intercalator in HCV helicase counter-screen | DNA fluorescent intercalator displacement, fluorescence | inhibition, % at 7.9 µM | 290,000 compounds, 0.17% hits | AID 1845; in the data active = inhibition above about 37%;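 also: 0% = vehicle and 100% = reference compound; higher means more ethidium bromide displaced from hairpin DNA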
core dimer inh: HCV core protein dimerization inhibition. inhibition, % at 5 µM. 300,000 compounds, 0.33% hits. TR-FRET GST/Flag-core106 dimerization, 1536-well;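 active = inhibition above the mean of all tested compounds plus 3 SD, set per screening campaign, cut at about 45% in these data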
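Assay system: tagged HCV core106 pair (GST and Flag); medium: KF-containing HEPES buffer, pH 7.45, DTT, CHAPS, BSA; also added: Eu donor and XL665 acceptor anti-tag antibodies; dosing: 5 µM single dose; timing: compound-protein-antibody incubation 4 h at 22.5 °C; signal: TR-FRET 671 and 617 nm emission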
IMP-1 inh-1: inhibitors of Pseudomonas aeruginosa IMP-1 metallo-beta-lactamase. purified IMP-1, nitrocefin hydrolysis, epi-absorbance fluorescence. inhibition, % at 5.6 µM. 290,000 compounds, 0.45% hits;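 active = inhibition above the mean plus 3 SD of all compounds in the same screening run, cut at about 4.5% in these data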;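 also: 0% = IMP-1 with DMSO and 100% = DMSO wells lacking enzyme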
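System: Purified IMP-1 | Read-out basis: Percent enzyme inhibition | Controls: IMP-1 with DMSO as 0%, enzyme-free DMSO as 100% | Replicates: One well per compound | Doses: 5.6 µM nominal single concentration | Detection: Epi-absorbance fluorescence, 480 nm excitation, 530 nm emission | Incubation: 25 °C, 15 min preincubation, 25 min reaction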
VIM-2 inh: blocks Pseudomonas aeruginosa VIM-2 metallo-beta-lactamase | AID 1527 | inhibition, % at 5.6 µM | 290,000 compounds, 0.89% hits | purified VIM-2, nitrocefin hydrolysis, epi-absorbance fluorescence;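 active = inhibition above the mean of all tested compounds plus 3 SD, cutoff set per screening run, cut at about 7.5% in these data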;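 also: red hydrolysis product quenches plate fluorescence so inhibitors raise well fluorescence; 0% = enzyme with DMSO and 100% = DMSO without enzyme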
IMP-1 inh-2: blocks IMP-1 metallo-beta-lactamase in VIM-2 selectivity screen | shares compounds with VIM-2 inh | purified IMP-1, nitrocefin hydrolysis, epi-absorbance fluorescence | inhibition, % at 5.6 µM | 1,300 tested, under 10 active; call rule not given here;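 also: 0% = enzyme with vehicle and 100% = vehicle without enzyme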
VIM-2 FRET ctr: VIM-2 FRET inhibition, artifact counter-screen | shares compounds with VIM-2 inh | 1,300 compounds, 23% hits | inhibition, % at 5.6 µM | purified VIM-2, CCF2 FRET substrate hydrolysis;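 active = inhibition above the mean of all tested compounds plus 3 SD, cut at about 19% in these data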;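 also: 0% = VIM-2 plus DMSO and 100% = no enzyme wells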
TEM-1 inh: blocks E. coli TEM-1 beta-lactamase in VIM-2 selectivity screen; shares compounds with VIM-2 inh; Purified TEM-1, nitrocefin hydrolysis, epi-absorbance fluorescence; inhibition, % at 5.6 µM; 1,300 compounds, 3% hits; AID 1866;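 active = inhibition above that campaign's mean inhibition plus 3 SD, cut at about 0.46% in these data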;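 also: 0% = TEM-1 with DMSO and 100% = TEM-1 with 100 µM potassium clavulanate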
Target sequence (P62593 whole entry, looked up): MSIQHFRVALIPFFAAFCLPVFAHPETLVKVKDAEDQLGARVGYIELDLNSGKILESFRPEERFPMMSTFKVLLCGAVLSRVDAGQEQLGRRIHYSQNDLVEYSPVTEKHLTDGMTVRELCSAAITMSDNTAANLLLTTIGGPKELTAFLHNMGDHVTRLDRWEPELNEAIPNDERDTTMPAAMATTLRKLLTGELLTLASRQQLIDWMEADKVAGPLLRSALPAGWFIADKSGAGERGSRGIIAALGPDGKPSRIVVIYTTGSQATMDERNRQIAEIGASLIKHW
VIM-2 inh conf: confirmation of P. aeruginosa VIM-2 metallo-beta-lactamase inhibitors; purified VIM-2, nitrocefin hydrolysis, epi-absorbance; 1,300 compounds, 96% hits; AID 2187; inhibition, % at 5.6 µM; shares compounds with VIM-2 inh;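 active = inhibition of the VIM-2 beta-lactamase enzyme above about 11% from the earlier first-round screen, limit read from the data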;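 also: 0% = VIM-2 with DMSO and 100% = buffer wells without enzyme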
An asterisk follows results filed as active; · = not tested or not shown.

SMILES	FID counter	core dimer inh	IMP-1 inh-1	VIM-2 inh	IMP-1 inh-2	VIM-2 FRET ctr	TEM-1 inh	VIM-2 inh conf
O=C(COC(=O)CCc1nc2ccccc2s1)Nc1nc(-c2ccccc2)cs1	-6	12	-2	-1	·	·	·	·
Cc1cc(=O)oc2c(C)c(OCC(=O)NC3CCN(Cc4ccccc4)CC3)ccc12	20	-4	-1	13*	-2	-2	-8	21*
CCOc1cc2c(C#N)c(N3CCCCC3)nc(N)c2c(N)n1	-8	10	0	-2	·	·	·	·
Cc1nc(NCCc2cnc[nH]2)c2oc3ccccc3c2n1	8	2	0	71*	-1	-9	1.7*	84*
O=C(NC(=S)Nc1ccccc1N1CCCC1)c1ccco1	-8	-3	-2	12*	-3	36*	-7	19*
CCOC(=O)c1cc(-c2ccc(/C=N\n3cnnc3)o2)ccc1Cl	-17	0	0	57*	-3	-4	-6	78*
COc1cnc(-c2ccccn2)nc1NC(C)C	5	-2	-3	7	·	·	·	·
C/C(=N\NC(=O)c1sccc1C)c1ccncc1	-9	-9	-4	-2	·	·	·	·
CCC(=O)Nc1ccc(N2CCN(Cc3ccccc3)CC2)cc1	-1	-6	-1	0	·	·	·	·
Cc1cccc(-c2nc(Nc3ccc(N4CCOCC4)cc3)c3ccccc3n2)c1	9	-20	-3	-1	·	·	·	·
Cc1ccc(N(CC(=O)NC2CCCCC2C)S(=O)(=O)c2c(C)nn(C)c2C)cc1 (configuration not stated)	-59	8	-1	-2	·	·	·	·
COc1ccc(-c2nnc3sc(CCN4C(=O)c5ccccc5C4=O)nn23)cc1	-8	22	-2	18*	-2	-3	-3	4
CCN(CC)c1nc(Oc2ccc(C(=O)NN)cc2)nc(Oc2ccc(C(=O)NN)cc2)n1	-40	·	-3	70*	-4	8	-7	82*
CCn1c(C)c(C(C)=O)c(N2CCN(C(c3ccccc3)c3ccccc3)CC2)nc1=S	-2	6	-3	0	·	·	·	·
Clc1ccccc1-c1ccc(/C=N/n2cnnc2)o1	-12	-1	-4	21*	-3	-1	-6	42*
CCN(CC)CCCNC(=O)c1cc2c(=O)n(CC)c3ccccc3c2s1	6	2	-2	14*	-2	1	-5	21*
Cc1ccc(OCC(=O)N2c3ccccc3NC(=O)C2(C)C)c([N+](=O)[O-])n1	12	2	-4	0	·	·	·	·
O=C(NCc1ccco1)c1cccn2c(=O)c3sccc3nc12	-8	13	-2	19*	-2	-3	-8	34*
COc1ccc(NC(=O)c2ccc(-c3ccc([N+](=O)[O-])cc3)o2)cc1	1	2	-3	-1	·	·	·	·
O=C(c1n[nH]c2ccccc12)N1CCN(S(=O)(=O)c2ccc3ccccc3c2)CC1	-4	18	-3	-2	·	·	·	·
CC(=O)N/N=C/c1cc(C(C)(C)C)cc(/C=N/NC(C)=O)c1O	-14	-3	1	39*	2	10	-4	55*
O=C(Nc1ccccc1)Nc1snnc1C(=O)Nc1cccc(O)c1	-9	·	-2	1	·	·	·	·
N#C/C(=C\c1ccc(-c2cccc([N+](=O)[O-])c2)o1)C(=O)Nc1nc(-c2cccs2)cs1	-4	43	0	-1	·	·	·	·
O=C(NCCN1CCOCC1)c1cccn2c(=O)c3c4c(sc3nc12)CCCC4	-9	4	-1	17*	-3	-1	-8	47*
Cn1nc(-c2ccc(C(=O)N3CCN(CCO)CC3)cc2)c2ccccc2c1=O	-3	-4	-4	65*	-3	2	-6	69*
SMILES	FID counter	core dimer inh	IMP-1 inh-1	VIM-2 inh	IMP-1 inh-2	VIM-2 FRET ctr	TEM-1 inh	VIM-2 inh conf
CCCCc1n[nH]c(=S)n1Cc1ccccc1	-9	-5	-3	7	·	·	·	·
CCCCn1c2ccccc2c2nnc(SCCN3CCCCC3)nc21	-3	·	-3	13*	-3	-6	-7	19*
COc1ccccc1Nc1nnc(SCc2cc(=O)n3ccsc3n2)s1	-17	3	1	13*	1	14	3.0*	12*
COc1ccc(C(=O)NC(C)c2ccc(-n3ccnc3)cc2)c(OC)c1 (configuration not stated)	-23	-1	-3	22*	-5	-7	-8	34*
COc1cc(C(=O)N/N=C/c2coc3ccccc3c2=O)cc(OC)c1OC	-11	9	4	18*	2	31*	-5	19*
Cn1c(C(=O)NCc2ccccn2)cc2c(=O)n(C)c3ccccc3c21	-22	0	2	16*	-3	3	-6	25*
CCOC(=O)c1c(-c2cccs2)csc1NC(=O)c1ccco1	3	-4	0	-2	·	·	·	·
O=C1C(=O)N(c2nccs2)C(c2ccccc2F)/C1=C(\O)c1ccc2c(c1)OCCO2 (configuration not stated)	-46	-2	1	21*	-3	33*	-5	22*
Cc1cc(C)c(NC(=O)OCCN2CCOCC2)c(C)c1	-6	-5	-5	-4	·	·	·	·
COc1ccc(Nc2nc(N3CCCC3)nc3ccccc23)c(OC)c1	31	-2	-1	31*	-2	1	-6	43*
CCN(C(=O)c1cc2c(=O)n3ccccc3nc2s1)C1CCCCC1	-31	10	-4	3	·	·	·	·
Cc1cc(C)n(C(=O)CNc2ccc(C)c(C)c2)n1	-1	-1	-3	-1	·	·	·	·
O=C(NC(=S)Nc1ccccc1N1CCCC1)c1ccccc1Br	-16	0	-3	17*	-3	4	-8	2
N=c1n(CCN2CCOCC2)c2ccccc2n1CC(=O)c1ccc(Cl)c(Cl)c1	-8	5	0	-4	·	·	·	·
CCN(CC)C(=O)COc1ccc2oc(C)c(C(=O)OC(C)C)c2c1	-38	-2	0	-3	·	·	·	·
O=C(CSc1nnc(-c2cccs2)n1-c1ccccc1)c1ccc2c(c1)OCCO2	·	18	·	·	·	·	·	·
CCN(CC)CCNc1cc(C)c(C#N)c2nc3ccccc3n12	-9	-2	-3	22*	-3	-8	-6	37*
CCSc1ccc2nnc(-c3cccc(F)c3)n2n1	-13	2	-2	12*	-3	-9	-6	23*
CC(Oc1ccc2c3c(c(=O)oc2c1)CCCC3)C(=O)NC1CC(C)(C)NC(C)(C)C1 (configuration not stated)	24	-2	-2	15*	-3	1	-6	20*
Cc1ccc(-c2nc(CN(C)C)cc(CN(C)C)c2O)cc1	6	2	-3	-2	·	·	·	·
